Data published in PMC8317952 (ACS catalysis, 2020).
Values joined by “and” are separate entries in the source; they are usually repeats but may differ in a detail not shown here. Equal entries are not always repeated. Structures can show the parent of a compound that is named as a salt. Where two headings read alike, the source gives them in different places.

What was measured:
mutants of P450BM-3 = settings: cited from earlier work
P450BM-3 [1] = target: T1, P450BM-3 (Priestia megaterium, UniProt P14779); assay: biochemical; format: binding
T1 sequence (P14779 1-1049): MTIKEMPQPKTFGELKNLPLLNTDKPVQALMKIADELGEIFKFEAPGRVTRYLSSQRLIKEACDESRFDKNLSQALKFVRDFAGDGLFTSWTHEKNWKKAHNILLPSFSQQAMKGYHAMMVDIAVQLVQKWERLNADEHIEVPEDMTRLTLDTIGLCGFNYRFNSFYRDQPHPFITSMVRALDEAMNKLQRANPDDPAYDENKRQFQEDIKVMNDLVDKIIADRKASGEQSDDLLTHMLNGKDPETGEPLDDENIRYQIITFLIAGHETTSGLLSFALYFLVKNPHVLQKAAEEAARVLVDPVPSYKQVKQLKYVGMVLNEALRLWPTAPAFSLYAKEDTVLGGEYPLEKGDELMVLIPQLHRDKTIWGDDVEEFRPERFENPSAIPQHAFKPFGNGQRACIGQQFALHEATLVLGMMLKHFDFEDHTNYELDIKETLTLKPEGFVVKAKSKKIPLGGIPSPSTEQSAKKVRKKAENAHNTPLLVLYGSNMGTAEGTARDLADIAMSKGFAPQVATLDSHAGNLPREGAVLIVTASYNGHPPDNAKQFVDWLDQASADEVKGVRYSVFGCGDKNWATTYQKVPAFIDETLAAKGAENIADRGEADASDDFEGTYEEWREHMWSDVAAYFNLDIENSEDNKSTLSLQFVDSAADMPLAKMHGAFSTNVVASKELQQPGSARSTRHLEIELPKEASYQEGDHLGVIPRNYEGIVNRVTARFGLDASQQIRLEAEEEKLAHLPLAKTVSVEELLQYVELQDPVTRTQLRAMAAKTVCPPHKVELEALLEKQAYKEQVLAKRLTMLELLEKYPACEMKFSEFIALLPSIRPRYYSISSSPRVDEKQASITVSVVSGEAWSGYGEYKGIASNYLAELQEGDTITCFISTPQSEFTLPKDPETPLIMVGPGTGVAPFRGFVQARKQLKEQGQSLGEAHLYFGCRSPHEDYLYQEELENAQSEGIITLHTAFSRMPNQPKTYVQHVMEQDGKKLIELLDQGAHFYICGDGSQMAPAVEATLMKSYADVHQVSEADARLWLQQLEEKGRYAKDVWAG

P450BM-3 [2] = target: T1, P450BM-3; format: binding, Bacillus megaterium; settings: read-out: Kd estimate (Kd = koff/kon); from fitted on- and off-rate constants
ferrous P450BM-3 = settings: surrogate for O2; cited from earlier work
P450BM-3 [3] = target: T1, P450BM-3; assay: Steady-state NADPH oxidation; format: biochemical, Bacillus megaterium; settings: for Km / kcat: rates of NADPH oxidation, hyperbolic fit, 23 °C
P450BM-3 [4] = target: T1, P450BM-3; settings: substrate-bound P450BM-3; cited from earlier work
P450 102A2 (CYP102A2) [5] = settings: cited from earlier work
P450BM-3 [6] = target: T1, P450BM-3; assay: Pre-steady-state stopped-flow kinetics of substrate binding; set-up: species or system Bacillus megaterium; settings: for eigenvalue (λ) of spectral change, single exponential fit: ΔA390
P450BM-3 [7] = target: T1, P450BM-3; format: biochemical, Bacillus megaterium; settings: for site of hydroxylation: Jones oxidation, Baeyer-Villiger, LC-MS/MS
P450 102A2 (CYP102A2) [8] = assay: Literature: NADPH oxidation and binding with dodecyl sulfate by P450 102A2; format: biochemical, B. subtilis; settings: P450 102A2 at 37 °C vs P450BM-3 at 23 °C
P450BM-3 [9] = target: T1, P450BM-3; settings: read-out: Kd values in the previous literature; buffer conditions appear to affect these; cited from earlier work
P450BM-3 [10] = target: T1, P450BM-3; assay: Burst experiment: stopped-flow NADPH oxidation with lauric acid; format: biochemical, Bacillus megaterium; settings: 2 μM P450BM-3, 500 μM lauric acid, 50 μM NADPH
In short: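 In the stopped-flow instrument, enzyme (4 μM) premixed with 1 mM lauric acid was mixed with 100 μM NADPH, both in 50 mM potassium MOPS pH 7.5. Runs were at 23 °C in rapid-scanning mode, recording spectra from 332–565 nm with kinetic traces taken at individual wavelengths.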

P450BM-3 [11] = target: T1, P450BM-3; settings: cited from earlier work
[12] = read-out: Kd (spectral titration), 50 mM potassium MOPS pH 7.4, 23 °C
[13] = d0 vs d23 lauric acid, non-competitive, NADPH oxidation

Compound: CCOc1ccc2ccc(=O)oc2c1 [7-ethoxycoumarin]
- KIEs for O-deethylation (mutants of P450BM-3): 6–17

Compound: CC(O)CCCCCCCCCC(=O)O (centres unmarked) [11-OH lauric acid]
- type of difference spectrum (P450BM-3 [1]): Type I
- Kd (P450BM-3 [1]; [12]): 8 ± 2 µM
- Kd (P450BM-3 [2]): 11 µM

Compound: [C-]#[O+] [CO]
- rate constant for CO binding (ferrous P450BM-3): 1.6e+06 M⁻¹ s⁻¹

Compound: CCCCCCCCCCCCCCCC(=O)NCC(=O)O [N-palmitoylglycine]
- Km (P450BM-3 [3]): 9 ± 2 µM
- kcat (P450BM-3 [3]): 9.92 ± 0.667 s⁻¹
- rate of change of temperature-dependent spin equilibria (P450BM-3 [4]): ~ 800 s^−1

Compound: CCCCCCCCCCCCOS(=O)(=O)O [dodecyl sulfate]
- Km (P450BM-3 [3]): 28 ± 1 µM
- kcat (P450BM-3 [3]): 16.3 ± 0.333 s⁻¹
- apparent specificity constant kcat/S0.5 (P450 102A2 (CYP102A2) [5]; 37 °C): 1600 M⁻¹ s⁻¹
- Hill n value (P450 102A2 (CYP102A2) [5]; spectral binding and NADPH oxidation): 5.7
- eigenvalue (λ) of spectral change, single exponential fit (P450BM-3 [6]; 2 μM dodecyl sulfate (final)): 127 s⁻¹ and 127 ± 4 s⁻¹
- eigenvalue (λ) of spectral change, single exponential fit (P450BM-3 [6]; 200 μM dodecyl sulfate (final)): 51 ± 4 s⁻¹
- rate constant for substrate binding (kon), rough value (P450BM-3 [6]; from binding rate and substrate concentration): 6e+07 M⁻¹ s⁻¹
- t1/2 of binding spectral changes (P450BM-3 [6]; stopped-flow): 0.006 to 0.025 s
- Kd (P450BM-3 [1]; [12]): 14 ± 2 µM
- site of hydroxylation (P450BM-3 [7]): primarily ω−1 hydroxylation
- fold lower specificity constant of P450 102A2 than P450BM-3 (P450 102A2 (CYP102A2) [8]): ~ 500 fold

Compound: CCCCCCCCCCCC(=O)O [lauric acid]
- KIE, ^D(V/K) (P450BM-3 [3]; [13]): 0.79 ± 0.07
- KIE, ^DV (P450BM-3 [3]; [13]): 1.19 ± 0.16
- KIEs, measured with multiple concentrations of d0/d23 laurate (P450BM-3 [3]; depending on the assay method): ≤ 1.2
- kcat (P450BM-3 [3]): 19.33 ± 2.5 s⁻¹
- Kd (P450BM-3 [9]): 27 to 390 µM
- kinetic burst (P450BM-3 [10]): No burst was observed
- rate of NADPH oxidation, steady-state portion (P450BM-3 [10]; pH 7.5): 608 ± 4 min⁻¹
- rate of reduction of iron from the ferric to the ferrous state (P450BM-3 [11]): 53 to 306 s⁻¹
- Kd (P450BM-3 [1]; [12]): 29 µM
- KIE from rates of formation of hydroxylated laurate products (P450BM-3 [7]; LC-MS, 100 μM laurate, 180 second time point): 1.03

Compound: CCCCCCCCCCCCCC(=O)O [myristate]
- Kd (P450BM-3 [9]): 0.5 to 78 µM
- rate of reduction of iron from the ferric to the ferrous state (P450BM-3 [11]): 53 to 306 s⁻¹
- Kd (P450BM-3 [1]): 12 µM

Compound: CCCCCCCCCCCCCCCC(=O)O [palmitic acid, Palmitic acid]
- rate of reduction of iron from the ferric to the ferrous state (P450BM-3 [11]): 53 to 306 s⁻¹

Compound: CCCCCCCCCCCCCCOS(=O)(=O)O [tetradecyl sulfate]
- initial rate of disappearance of NADPH (A340) (P450BM-3 [3]; with tetradecyl sulfate as substrate): 1.75 pmol/s
- Kd (P450BM-3 [1]): 1.4 ± 0.1 µM
- site of hydroxylation (P450BM-3 [7]): primarily ω−1 hydroxylation
- NADPH oxidation accounted for as disappearance of the substrate (P450BM-3 [7]; over the first 100 seconds): 97%

Compound: d23-Lauric acid [d23 lauric acid]
- kcat (P450BM-3 [3]): 16.2 ± 0.5 s⁻¹
